The record followed here is paper PMC10871334 (bioRxiv, 2024).

The IC50 is the concentration that inhibits the measured activity by half. A lower IC50 goes with higher potency. One may read the inhibition as the relative decrease from the control value, in per cent.

For test [1], the target named is T1, SUGCT (Homo sapiens, UniProt Q9HAC7).
T1 sequence (Q9HAC7 31-438 limits assumed): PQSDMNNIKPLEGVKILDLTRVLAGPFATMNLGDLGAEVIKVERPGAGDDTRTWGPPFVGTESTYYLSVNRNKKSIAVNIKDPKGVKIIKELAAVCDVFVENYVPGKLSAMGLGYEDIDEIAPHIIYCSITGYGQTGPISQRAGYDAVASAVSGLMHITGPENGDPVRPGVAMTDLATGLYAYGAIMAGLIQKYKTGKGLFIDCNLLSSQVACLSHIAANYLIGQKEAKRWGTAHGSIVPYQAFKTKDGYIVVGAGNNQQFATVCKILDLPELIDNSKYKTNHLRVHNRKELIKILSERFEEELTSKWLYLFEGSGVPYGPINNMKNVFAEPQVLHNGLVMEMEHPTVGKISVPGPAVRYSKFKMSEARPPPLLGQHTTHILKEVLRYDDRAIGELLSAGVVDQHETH
Nature of the test: Fluorometric SUGCT enzyme assay coupled to HMG-CoA reductase. Conditions: for SUGCT inhibition at 10 μM (in words): repurchased hits. It is filed as biochemical.

Test [2] has as its target T2, human HMG-CoA reductase (HMGCR) (Homo sapiens, UniProt P04035).
T2 sequence (P04035 426-888): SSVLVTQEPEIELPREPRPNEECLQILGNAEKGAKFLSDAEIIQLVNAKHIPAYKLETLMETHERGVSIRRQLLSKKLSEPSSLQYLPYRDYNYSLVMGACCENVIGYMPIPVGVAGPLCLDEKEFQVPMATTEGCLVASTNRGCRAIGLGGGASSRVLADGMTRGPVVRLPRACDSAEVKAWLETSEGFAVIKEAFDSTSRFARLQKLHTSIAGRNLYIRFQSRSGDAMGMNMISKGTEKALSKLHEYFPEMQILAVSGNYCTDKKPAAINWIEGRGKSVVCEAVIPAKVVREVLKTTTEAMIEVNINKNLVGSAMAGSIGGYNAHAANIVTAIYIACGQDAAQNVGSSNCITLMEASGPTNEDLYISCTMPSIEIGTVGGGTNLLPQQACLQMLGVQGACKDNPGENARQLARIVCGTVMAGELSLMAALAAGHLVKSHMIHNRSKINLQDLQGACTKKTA
Nature of the test: Spectrophotometric HMGCR counter-screen assay. Format: biochemical. Conditions: up to 100 μM. Summed up: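 Human HMGCR catalytic domain (residues 426–888), N-terminal His-tagged, expressed in E. coli and IMAC-purified. Assay contains 9 U/L HMGCR, 150 μM HMG-CoA, 300 μM NADPH, 4 mM DTT and 0.1% Triton X-100 in 100 mM potassium phosphate, pH 7.4. NADPH consumption is followed by absorbance at 340 nm.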
On the technique in general: The purpose of a counterscreen is to sort out artefacts and off-target activity.

Test [3] has as its system SUGCT overexpressing GA1 HEK-293 cells. Put plainly: C5DC in SUGCT overexpressing GA1. It is filed as cell-based, human. Conditions: treatment of SUGCT overexpressing GA1 HEK-293 cells. Summed up:
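Stable SUGCT overexpression in Flp-In 293 cells by co-transfection with Flp recombinase and selection in 100 μg/ml hygromycin B for 2–3 weeks. GCDH knocked out by CRISPR-Cas9, with single-clone sorting. Cells grown at 37°C, 5% CO2 in DMEM with 10% FBS. Metabolites extracted with cold methanol:acetonitrile:water 5:3:2 overnight at −80°C, then analysed by reverse-phase C18 LC-MS in positive mode.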

For test [4], the target named is T1, SUGCT. It is filed as biochemical. Conditions: HMG-CoA as CoA donor, 30 minutes.

Entries after “also recorded” stand apart in the source; their conditions may differ.

As for `O=C(O)CCc1nc(-c2ccccc2)c(-c2ccccc2)o1` [oxaprozin], the “SUGCT inhibition at 10 μM (in words)” value in test [1] is “inhibited”.
On to `CCCCC(=O)N(Cc1ccc(-c2ccccc2-c2nnn[nH]2)cc1)[C@H](C(=O)O)C(C)C` [Valsartan], for which the “SUGCT inhibition at 10 μM (in words)” value in test [1] is on record as “inhibited”. This compound yielded an IC50 in test [1] (IC50 (SUGCT inhibition), standard assay, 100 mM potassium phosphate pH 7.4) of 3.8 µM. Also, the inhibition at 10 µM in test [1] (read-out: inhibition of SUGCT at 10 μM) is over 50%. Also, the “inhibition of HMGCR” value in test [2] was “did not inhibit”. Further, the “effect on C5DC / activity in cells” value in test [3] is recorded as “did not observe a decrease in C5DC; also recorded: unable to detect activity”. In addition, the “conversion into a CoA ester by SUGCT” value in test [4] is recorded as “no evidence”.
On to `CC(C)c1nc(N(C)S(C)(=O)=O)nc(-c2ccc(F)cc2)c1/C=C/[C@@H](O)C[C@@H](O)CC(=O)O` [rosuvastatin], for which the “result in high throughput screen of FDA approved library” value in test [1] (screening concentration 100 μM, coupled assay also detects HMGCR inhibitors) is “one of our hits”.
Regarding `O=C(O)CCCC(=O)O` [Glutarate, glutarate], the mode of inhibition result in test [1] (with respect to HMG, increases apparent Km for HMG) is on record as “competitive inhibitor”.
For `CCCCc1nc(Cl)c(CO)n1Cc1ccc(-c2ccccc2-c2nn[nH]n2)cc1` [losartan], in test [1] (each ARB measured in duplicate at 10 μM), the “activity of Angiotensin II Receptor Blockers on SUGCT (in words)” value is “inactive”.
For `CCCCC(=O)N(Cc1ccc(-c2ccccc2-c2nn[nH]n2)cc1)[C@H](C(=O)OCC)C(C)C` [valsartan ethyl ester, Valsartan ethyl ester], the “effect on C5DC / activity in cells” value in test [3] is reported as “did not observe a decrease in C5DC”.
